Measured values: ChEMBL document CHEMBL4359877, “Identification of benzothiazinones containing an oxime functional moiety as new anti-tuberculosis agents” (Eur J Med Chem, 2019)

Key:
[1] = test system: Mycobacterium tuberculosis; assay: Antimycobacterial activity against Mycobacterium tuberculosis H37Rv ATCC 27294 assessed as reduction in bacterial cell growth incubated for 7 days by microplate alamar blue assay; type: functional; conditions: H37Rv ATCC 27294, 168 h
How it was run: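 MABA: H37Rv or clinical MDR isolates (resistant to INH and RFP, Beijing Chest Hospital patients) grown to late log phase in 7H9 with glycerol, Tween 80 and ADC, washed, filtered and frozen. Two-fold compound dilutions with 2 × 10⁵ CFU per well, 37 °C; Alamar blue plus Tween 80 added on day 7, fluorescence (ex 530/em 590) read after 16–24 h. MIC = lowest concentration giving ≥90% fluorescence reduction versus mean of bacterium-only controls; RIF and INH as positive controls.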

[2] = Cytotoxicity against African green monkey Vero cells assessed as reduction in cell viability; type: cell-based; conditions: chlorocebus sabaeus
[3] = Half life in ICR mouse at 25 mg/kg, po measured upto 24 hrs by HPLC analysis; type: ADME, organism-based; conditions: in vivo
How it was run: (§1)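 Female SPF ICR mice, 18–22 g, fasted overnight, 3 per group; single oral dose 25 mg/kg as suspension in 0.5% CMC. Jugular vein blood drawn at 0.25, 0.5, 1, 2, 4, 6, 8 and 24 h; serum deproteinised with acetonitrile, dried, redissolved and quantified by HPLC. AUC, t1/2, Cmax and Tmax taken directly from concentration–time data.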

[4] = Tmax in ICR mouse at 25 mg/kg, po measured upto 24 hrs by HPLC analysis; type: ADME, organism-based; conditions: in vivo; how it was run: as §1
[5] = Cmax in ICR mouse at 25 mg/kg, po measured upto 24 hrs by HPLC analysis; type: ADME, organism-based; design: dose 25 mg/kg, route oral; conditions: in vivo; how it was run: as §1
[6] = AUC (0 to infinity) in ICR mouse at 25 mg/kg, po measured upto 24 hrs by HPLC analysis; type: ADME, organism-based; design: dose 25 mg/kg, time infinity, route oral; conditions: in vivo; how it was run: as §1
[7] = MRT in ICR mouse at 25 mg/kg, po measured upto 24 hrs by HPLC analysis; type: ADME, organism-based; conditions: in vivo; how it was run: as §1
[8] = test system: Mycobacterium tuberculosis; assay: Antituberculosis activity against Mycobacterium tuberculosis H37Rv infected in BALB/C mouse assessed as colony forming unit in lungs at 25 mg/kg, po administered once daily via gavage for 5 days per week for 3 weeks starting from 10 days post-infection (reference value: 6.44 +/- 0.34); type: functional
[9] = test system: Mycobacterium tuberculosis; assay: Antimycobacterial activity against Mycobacterium tuberculosis H37Rv assessed as reduction in bacterial cell growth at 32 ug/ml by Low-oxygen recovery assay; type: functional
[10] = test system: Mycobacterium tuberculosis; assay: Antimycobacterial activity against Mycobacterium tuberculosis H37Rv assessed as reduction in bacterial cell growth by Low-oxygen recovery assay; type: functional
CYP1A2 = target: T1, CYP1A2 (Homo sapiens, UniProt P05177); assay: Inhibition of CYP1A2 (unknown origin); type: ADME
T1 sequence (P05177 whole entry): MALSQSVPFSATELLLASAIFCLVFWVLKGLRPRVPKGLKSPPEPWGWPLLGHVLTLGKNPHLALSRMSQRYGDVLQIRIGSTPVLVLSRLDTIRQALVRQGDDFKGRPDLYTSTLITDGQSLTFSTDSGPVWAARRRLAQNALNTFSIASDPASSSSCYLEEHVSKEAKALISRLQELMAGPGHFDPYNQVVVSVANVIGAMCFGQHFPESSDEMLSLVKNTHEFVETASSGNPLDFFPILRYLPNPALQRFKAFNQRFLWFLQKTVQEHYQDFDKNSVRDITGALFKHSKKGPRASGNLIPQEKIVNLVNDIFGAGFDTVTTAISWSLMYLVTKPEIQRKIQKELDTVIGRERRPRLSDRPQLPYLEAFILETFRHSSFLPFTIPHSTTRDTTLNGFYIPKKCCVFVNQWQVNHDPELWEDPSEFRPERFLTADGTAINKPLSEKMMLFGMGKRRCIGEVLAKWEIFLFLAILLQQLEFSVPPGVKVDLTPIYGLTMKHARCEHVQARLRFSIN

CYP2D6 = CYP2D6 (Homo sapiens, UniProt P10635); assay: Inhibition of CYP2D6 (unknown origin); type: ADME
CYP3A4 = CYP3A4 (Homo sapiens, UniProt P08684); assay: Inhibition of CYP3A4 (unknown origin); type: ADME
CYP2C9 = CYP2C9 (Homo sapiens, UniProt P11712); assay: Inhibition of CYP2C9 (unknown origin); type: ADME
Cytochrome P450 2C19 = Cytochrome P450 2C19 (Homo sapiens, UniProt P33261); assay: Inhibition of CYP2C19 (unknown origin); type: ADME
[11] = Mutagenicity in Salmonella typhimurium TA100 in absence of S9 fraction by mini-Ames test; type: toxicity; conditions: salmonella enterica subsp. enterica serovar typhimurium
[12] = Mutagenicity in Salmonella typhimurium TA102 in absence of S9 fraction by mini-Ames test; type: toxicity; conditions: salmonella enterica subsp. enterica serovar typhimurium
[13] = Mutagenicity in Salmonella typhimurium TA100 in presence of S9 fraction by mini-Ames test; type: toxicity, subcellular; conditions: salmonella enterica subsp. enterica serovar typhimurium
[14] = Mutagenicity in Salmonella typhimurium TA102 in presence of S9 fraction by mini-Ames test; type: toxicity, subcellular; conditions: salmonella enterica subsp. enterica serovar typhimurium
[15] = Acute toxicity in Sprague-Dawley rat assessed as death at 2 g/kg, po measured continuously for first 4 hrs followed by every 1 hr for next 24 hrs and subsequent 8 hrs interval for 7 days; type: organism-based; conditions: in vivo, 2000 mg/kg
How it was run: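 SD rats, 180–220 g, randomised, ten per group, food withheld overnight. Single oral dose of 2 g/kg suspended in 5% CMC; controls given vehicle only. Watched continuously for 4 h, hourly for the next 24 h, then every 8 h through day 7 for deaths or changes. Read-out is survivors/total at 7 days.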

[16] = Half life in Sprague-Dawley rat at 2.5 mg/kg, iv measured upto 24 hrs by HPLC analysis; type: ADME, organism-based; conditions: in vivo
How it was run: (§2)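 SD rats, 180–220 g; single intravenous dose 2.5 mg/kg or oral doses of 25, 50 or 200 mg/kg, n = 6, half of each sex. Serum sampling, acetonitrile deproteinisation and HPLC quantification followed the mouse procedure. Parameters derived from concentration–time data; F% obtained from the oral and IV exposures.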

[17] = Cmax in Sprague-Dawley rat at 2.5 mg/kg, iv measured upto 24 hrs by HPLC analysis; type: ADME, organism-based; design: dose 2.5 mg/kg, route intravenous; conditions: in vivo; how it was run: as §2
[18] = AUC (0 to infinity) in Sprague-Dawley rat at 2.5 mg/kg, iv by HPLC analysis; type: ADME, organism-based; design: dose 2.5 mg/kg, route intravenous, time infinity; conditions: in vivo; how it was run: as §2
[19] = Half life in Sprague-Dawley rat at 25 mg/kg, po measured upto 24 hrs by HPLC analysis; type: ADME, organism-based; conditions: in vivo; how it was run: as §2
[20] = Half life in Sprague-Dawley rat at 50 mg/kg, po measured upto 24 hrs by HPLC analysis; type: ADME, organism-based; conditions: in vivo; how it was run: as §2
[21] = Half life in Sprague-Dawley rat at 200 mg/kg, po measured upto 24 hrs by HPLC analysis; type: ADME, organism-based; conditions: in vivo; how it was run: as §2
[22] = Tmax in Sprague-Dawley rat at 25 mg/kg, po measured upto 24 hrs by HPLC analysis; type: ADME, organism-based; conditions: in vivo; how it was run: as §2
[23] = Tmax in Sprague-Dawley rat at 50 mg/kg, po measured upto 24 hrs by HPLC analysis; type: ADME, organism-based; conditions: in vivo; how it was run: as §2
[24] = Tmax in Sprague-Dawley rat at 200 mg/kg, po measured upto 24 hrs by HPLC analysis; type: ADME, organism-based; conditions: in vivo; how it was run: as §2
[25] = Cmax in Sprague-Dawley rat at 25 mg/kg, po measured upto 24 hrs by HPLC analysis; type: ADME, organism-based; design: dose 25 mg/kg, route oral; conditions: in vivo; how it was run: as §2
[26] = Cmax in Sprague-Dawley rat at 50 mg/kg, po measured upto 24 hrs by HPLC analysis; type: ADME, organism-based; design: dose 50 mg/kg, route oral; conditions: in vivo; how it was run: as §2
[27] = Cmax in Sprague-Dawley rat at 200 mg/kg, po measured upto 24 hrs by HPLC analysis; type: ADME, organism-based; design: dose 200 mg/kg, route oral; conditions: in vivo; how it was run: as §2
[28] = AUC (0 to infinity) in Sprague-Dawley rat at 25 mg/kg, po by HPLC analysis; type: ADME, organism-based; design: dose 25 mg/kg, route oral, time infinity; conditions: in vivo; how it was run: as §2
[29] = AUC (0 to infinity) in Sprague-Dawley rat at 50 mg/kg, po by HPLC analysis; type: ADME, organism-based; design: dose 50 mg/kg, time infinity, route oral; conditions: in vivo; how it was run: as §2
[30] = AUC (0 to infinity) in Sprague-Dawley rat at 200 mg/kg, po by HPLC analysis; type: ADME, organism-based; design: dose 200 mg/kg, route oral, time infinity; conditions: in vivo; how it was run: as §2
[31] = Oral bioavailability in Sprague-Dawley rat at 25 mg/kg measured upto 24 hrs by HPLC analysis; type: ADME, organism-based; conditions: in vivo; how it was run: as §2
[32] = Oral bioavailability in Sprague-Dawley rat at 50 mg/kg measured upto 24 hrs by HPLC analysis; type: ADME, organism-based; conditions: in vivo; how it was run: as §2
[33] = Oral bioavailability in Sprague-Dawley rat at 200 mg/kg measured upto 24 hrs by HPLC analysis; type: ADME, organism-based; conditions: in vivo; how it was run: as §2
[34] = test system: Mycobacterium tuberculosis; assay: Antituberculosis activity against Mycobacterium tuberculosis H37Rv infected in BALB/C mouse assessed as reduction in log10CFU in lungs at 25 mg/kg, po administered once daily for 5 days per week for a total of 3 weeks started on day 10 post-infection; type: functional

Cytochrome P450 2C19, sequence (P33261 whole entry): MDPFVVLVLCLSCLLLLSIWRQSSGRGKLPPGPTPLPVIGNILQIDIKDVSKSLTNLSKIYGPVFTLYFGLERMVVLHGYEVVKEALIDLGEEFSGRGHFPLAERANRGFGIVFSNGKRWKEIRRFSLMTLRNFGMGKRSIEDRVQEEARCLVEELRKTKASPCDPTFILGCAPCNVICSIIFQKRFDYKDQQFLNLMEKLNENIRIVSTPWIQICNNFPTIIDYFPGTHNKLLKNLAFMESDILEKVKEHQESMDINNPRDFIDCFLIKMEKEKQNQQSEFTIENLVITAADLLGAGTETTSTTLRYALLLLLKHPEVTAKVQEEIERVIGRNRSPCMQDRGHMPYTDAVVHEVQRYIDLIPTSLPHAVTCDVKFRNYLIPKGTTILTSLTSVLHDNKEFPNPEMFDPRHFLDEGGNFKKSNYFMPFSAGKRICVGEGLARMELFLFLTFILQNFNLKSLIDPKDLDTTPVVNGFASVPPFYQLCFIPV
CYP2C9, sequence (P11712 whole entry): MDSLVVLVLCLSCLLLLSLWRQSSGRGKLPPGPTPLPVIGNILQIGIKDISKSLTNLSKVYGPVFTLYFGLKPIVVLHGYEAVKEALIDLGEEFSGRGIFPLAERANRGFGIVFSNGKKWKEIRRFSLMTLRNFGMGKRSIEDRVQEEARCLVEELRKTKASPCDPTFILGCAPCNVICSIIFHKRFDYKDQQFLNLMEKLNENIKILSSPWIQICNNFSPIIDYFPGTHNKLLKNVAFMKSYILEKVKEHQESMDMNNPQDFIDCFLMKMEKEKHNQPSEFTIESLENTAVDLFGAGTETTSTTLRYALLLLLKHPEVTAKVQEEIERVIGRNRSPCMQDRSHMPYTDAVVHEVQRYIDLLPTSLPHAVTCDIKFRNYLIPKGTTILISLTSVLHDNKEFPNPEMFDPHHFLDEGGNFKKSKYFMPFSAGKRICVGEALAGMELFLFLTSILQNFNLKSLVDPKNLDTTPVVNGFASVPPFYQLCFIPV
CYP3A4, sequence (P08684 whole entry): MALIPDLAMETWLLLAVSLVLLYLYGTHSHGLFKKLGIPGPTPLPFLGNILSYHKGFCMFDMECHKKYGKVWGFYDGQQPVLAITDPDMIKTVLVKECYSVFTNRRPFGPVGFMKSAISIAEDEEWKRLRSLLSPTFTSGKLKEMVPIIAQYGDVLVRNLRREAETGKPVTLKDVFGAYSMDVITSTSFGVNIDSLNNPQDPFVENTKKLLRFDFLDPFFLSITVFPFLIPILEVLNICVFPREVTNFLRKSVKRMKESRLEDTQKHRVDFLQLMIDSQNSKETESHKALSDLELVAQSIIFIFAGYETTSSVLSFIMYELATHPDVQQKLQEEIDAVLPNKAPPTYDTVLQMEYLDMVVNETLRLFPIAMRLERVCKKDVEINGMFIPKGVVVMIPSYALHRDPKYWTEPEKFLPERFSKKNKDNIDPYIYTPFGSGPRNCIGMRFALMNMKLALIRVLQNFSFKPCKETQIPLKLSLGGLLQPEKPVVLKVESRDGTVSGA
CYP2D6, sequence (P10635 whole entry): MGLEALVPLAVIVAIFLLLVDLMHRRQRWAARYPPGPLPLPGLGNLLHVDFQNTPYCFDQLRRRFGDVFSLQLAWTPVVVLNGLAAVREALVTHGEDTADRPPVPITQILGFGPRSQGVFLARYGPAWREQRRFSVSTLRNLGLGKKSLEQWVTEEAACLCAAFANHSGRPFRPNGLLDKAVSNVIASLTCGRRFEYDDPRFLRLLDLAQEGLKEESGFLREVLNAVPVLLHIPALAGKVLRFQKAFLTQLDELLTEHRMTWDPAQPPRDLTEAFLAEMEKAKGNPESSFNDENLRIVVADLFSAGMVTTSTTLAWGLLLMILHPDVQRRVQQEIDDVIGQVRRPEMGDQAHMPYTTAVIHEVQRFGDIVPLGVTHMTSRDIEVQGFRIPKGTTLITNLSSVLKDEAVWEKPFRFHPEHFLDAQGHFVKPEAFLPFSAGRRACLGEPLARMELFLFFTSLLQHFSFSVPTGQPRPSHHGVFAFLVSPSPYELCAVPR

## CON=C1CCC(CN2CCN(c3nc(=O)c4cc(C(F)(F)F)cc([N+](=O)[O-])c4s3)CC2)CC1 (centres undefined)
[1]
  MIC90: < 0.016 µg/mL
[2]
  CC50: > 64 µg/mL
[3]
  half-life: 1.65 h
[4]
  Tmax: 0.25 h
[5]
  Cmax: 8570 ng/mL
[6]
  AUC(0-inf): 27500 ng·h/mL
[7]
  MRT: 2.46 h
[8]
  Activity: 2.4 log10CFU
[9]
  inhibition at 32 µg/mL: 86%
[10]
  MIC: > 32 µg/mL
CYP1A2
  IC50: > 10 µM
CYP2D6
  IC50: > 10 µM
CYP3A4
  IC50: > 10 µM
CYP2C9
  IC50: > 10 µM
Cytochrome P450 2C19
  IC50: 7.8 µM
[11]
  Activity: Non-Toxic
[12]
  Activity: Non-Toxic
[13]
  Activity: Non-Toxic
[14]
  Activity: Non-Toxic
[15]
  Activity: Non-Toxic
[16]
  half-life: 1.77 h
[17]
  Cmax: 2590 ng/mL
[18]
  AUC(0-inf): 5720 ng·h/mL
[19]
  half-life: 3.2 h
[20]
  half-life: 4.13 h
[21]
  half-life: 6.73 h
[22]
  Tmax: 1.25 h
[23]
  Tmax: 1.67 h
[24]
  Tmax: 2.83 h
[25]
  Cmax: 6230 ng/mL
[26]
  Cmax: 10100 ng/mL
[27]
  Cmax: 18200 ng/mL
[28]
  AUC(0-inf): 26800 ng·h/mL
[29]
  AUC(0-inf): 45900 ng·h/mL
[30]
  AUC(0-inf): 128000 ng·h/mL
[31]
  bioavailability: 46.1%
[32]
  bioavailability: 40.4%
[33]
  bioavailability: 30.3%
[34]
  Activity: 4.04 log10CFU
